Measurements: publication PMC3759818 (Pharmaceutical research, 2009)
Values joined by “and” are separate entries in the source; they are usually repeats but may differ in a detail not shown here. Identical values can stand only once. “Also recorded” adds a separate entry of the source. Blank lines part the entries; values can stand above or below the molecule they belong to.

Legend:
BxPC-3 cells = test: PGE2 immunoassay in conditioned medium of BxPC-3 cells; type: cell-based, human; settings: 1 or 4 μM, 24 h, vs untreated control
[1] = test system: COX-2 positive BxPC-3 pancreatic cancer cells; settings: BxPC-3 cells, MTT assay; cited from earlier work
[2] = Pancreas pharmacokinetics in mice after single intragastric dose; type: in vivo
Method in brief: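 Female ICR-SCID mice, 7–8 weeks old, 18 per compound, got a single 250 mg/kg dose in sesame oil by intragastric intubation. Two mice were killed at 0, 1, 2, 4, 6, 8, 12, 16 and 24 h. Pancreas was PBS-washed, blotted, weighed, frozen at −80°C, then homogenized in 5 volumes ice-cold 0.9% saline. Homogenate was ethyl acetate-extracted with zileuton internal standard and assayed by LC-MS/MS. Values are means of two mice.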

NF-κB = type: cell-based, human; settings: MIAPaCa-2 cells, EMSA
[3] = DPPH radical scavenging assay; type: biochemical; settings: read-out: IC50, DPPH radical scavenging; data not shown
[4] = Serum pharmacokinetics in mice after single intragastric dose; type: in vivo
Method in brief: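 Female ICR-SCID mice, 7–8 weeks old, 18 per compound, got a single oral 250 mg/kg dose in sesame oil by intragastric tube. Two mice were killed at 0–24 h (nine time points). Cardiac blood was clotted and serum stored at −80°C, then ethyl acetate-extracted with zileuton internal standard and assayed by LC-MS/MS. Cmax was read from the curve. AUClast used linear (rising) and log (falling) trapezoids in non-compartmental analysis. Values are means of two mice.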

MIAPaCa-2 cells = test: PGE2 immunoassay in conditioned medium of MIAPaCa-2 cells; type: cell-based, human; settings: 1 or 4 μM, 24 h, vs untreated control
Water solubility = type: physicochemical; settings: data not shown
[5] = serum, oral 1 g/kg body weight, mouse; cited from earlier work
[6] = pancreas, single intragastric 250 mg/kg, mice, mean from two mice
[7] = single intragastric 250 mg/kg, mice, mean from two mice
[8] = female, ICR-SCID, mouse, pancreas, po, 250 mg/kg
[9] = female, ICR-SCID, mouse, po, 250 mg/kg

Cmax in pancreas relative to serum ([2]; at 8 h, oral 250 mg/kg, mice): 44.5 fold | Cmax in pancreas relative to Curcumin ([2]; pancreas, oral 250 mg/kg, mice): 4.3 fold | AUClast (concentration) in pancreas relative to Curcumin ([2]; pancreas, oral 250 mg/kg, mice, 250 mg/kg): 10 fold and 10.6 fold | AUClast [2, 6]: 36.56 µg·h/g | Clast [2, 6]: 0.04 µg/g | Cmax [2, 6]: 9.35 µg/g | Tlast [2, 6]: 12.0 h | Tmax [2, 6]: 8.0 h | IC50 [3]: 0.05 µM | Systemic drug level (serum AUClast) relative to Curcumin ([4]; oral 250 mg/kg, mice): 2.7 fold | AUClast [4, 7]: 1220 ng·h/mL | Clast [4, 7]: 40 ng/mL | Cmax [4, 7]: 210 ng/mL | Tlast [4, 7]: 16.0 h | Tmax [4, 7]: 8.0 h | Water solubility relative to Curcumin (Water solubility): 8.4 fold
SMILES: COc1cc(/C=C/C(=O)C(=Cc2ccc(F)c(F)c2)C(=O)/C=C/c2ccc(O)c(OC)c2)ccc1O [CDF]
PGE2 level in conditioned medium (BxPC-3 cells): significant decrease; also recorded: significant reduction | IC50, anti-proliferative activity [1]: low IC50 value | NF-κB DNA-binding activity (NF-κB): the effect was more pronounced with a low concentration of CDF | PGE2 level in conditioned medium (MIAPaCa-2 cells): significant decrease; also recorded: substantial reduction

Cmax [2, 8]: 2.15 µg/g | Tmax [2, 8]: 1 h | AUClast [2, 6]: 3.46 µg·h/g | Tlast [2, 6]: 16.0 h | IC50 [3]: 35 µM | Cmax [4, 9]: 220 ng/mL | Tmax [4, 9]: 1 h | Tlast [4, 7]: 8 h and 8.0 h
SMILES: COc1cc(/C=C/C(=O)CC(=O)/C=C/c2ccc(O)c(OC)c2)ccc1O [Curcumin, diferuloylmethane, reference compound]
Time of Cmax [5]: 1 h | PGE2 level in conditioned medium (BxPC-3 cells): such results were not found; also recorded: no significant change | NF-κB DNA-binding activity (NF-κB): caused down-regulation of NF-κB | PGE2 level in conditioned medium (MIAPaCa-2 cells): significant decrease; also recorded: substantial reduction
